Series [1] is described as follows: Genotoxicity in micronucleus (unknown origin).
The subject of another series is Salmonella typhimurium. The experiment in a line: Mutagenic activity in Salmonella typhimurium by Ames test. The class given is toxicity, organism-based. As to conditions: salmonella enterica subsp. enterica serovar typhimurium.
In series [2] the target is Voltage-gated inwardly rectifying potassium channel KCNH2 (Homo sapiens, UniProt Q12809). The experiment in a line: Inhibition of human ERG transfected in CHO cells by patch clamp assay. The class given is cell-based. The essentials: (§1)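 Whole-cell patch clamp on CHO cells stably transfected with the human ERG gene.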
In general terms: In patch-clamp work, channel activity is measured electrically.

Series [3] concerns the target T1, hERG (KCNH2) (Homo sapiens, UniProt Q12809). The experiment in a line: Inhibition of human ERG transfected in CHO cells at 10 uM by patch clamp assay relative to control. As to conditions: CHO cells transfected with human ERG; call rule not given here. Type of series: cell-based. The method in brief: as §1
In series [4] the target is T1, hERG (KCNH2). The experiment in a line: Inhibition of human ERG transfected in CHO cells at 1 uM by patch clamp assay relative to control. Type of series: cell-based. As to conditions: CHO cells transfected with human ERG. The essentials: as §1
Another series deals with Cytochrome P450 3A4 (Homo sapiens, UniProt P08684). The experiment in a line: Inhibition of CYP3A4 (unknown origin). The class given is ADME.
A further series concerns the target Cytochrome P450 2C19 (Homo sapiens, UniProt P33261). The series is described as follows: Inhibition of CYP2C19 (unknown origin). Type of series: ADME.
In the next series the target is Cytochrome P450 2D6 (Homo sapiens, UniProt P10635). The experiment in a line: Inhibition of CYP2D6 (unknown origin). The class given is ADME.
In a further series the target is Cytochrome P450 2C9 (Homo sapiens, UniProt P11712). The series is described as follows: Inhibition of CYP2C9 (unknown origin). Type of series: ADME.
Another series concerns the target T2, Cytochrome P450 2B6 (Homo sapiens, UniProt P20813).
T2 sequence (P20813 whole entry): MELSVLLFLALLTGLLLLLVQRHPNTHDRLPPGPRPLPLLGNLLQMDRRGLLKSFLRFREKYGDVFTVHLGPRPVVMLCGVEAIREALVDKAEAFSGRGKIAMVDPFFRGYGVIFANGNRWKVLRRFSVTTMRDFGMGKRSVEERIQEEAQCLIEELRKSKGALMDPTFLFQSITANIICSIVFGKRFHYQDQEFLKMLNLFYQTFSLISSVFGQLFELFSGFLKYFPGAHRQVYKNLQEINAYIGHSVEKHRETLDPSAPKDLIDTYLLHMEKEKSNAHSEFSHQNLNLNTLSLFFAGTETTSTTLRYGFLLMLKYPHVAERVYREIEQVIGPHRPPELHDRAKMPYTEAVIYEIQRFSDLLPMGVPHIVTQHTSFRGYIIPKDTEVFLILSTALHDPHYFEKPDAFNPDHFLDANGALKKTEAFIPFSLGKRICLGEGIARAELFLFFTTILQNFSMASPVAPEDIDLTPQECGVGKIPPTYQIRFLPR
The experiment in a line: Inhibition of CYP2B6 (unknown origin). The class given is ADME.

The target of the next series is T3, Cytochrome P450 1A2 (Homo sapiens, UniProt P05177).
T3 sequence (P05177 whole entry): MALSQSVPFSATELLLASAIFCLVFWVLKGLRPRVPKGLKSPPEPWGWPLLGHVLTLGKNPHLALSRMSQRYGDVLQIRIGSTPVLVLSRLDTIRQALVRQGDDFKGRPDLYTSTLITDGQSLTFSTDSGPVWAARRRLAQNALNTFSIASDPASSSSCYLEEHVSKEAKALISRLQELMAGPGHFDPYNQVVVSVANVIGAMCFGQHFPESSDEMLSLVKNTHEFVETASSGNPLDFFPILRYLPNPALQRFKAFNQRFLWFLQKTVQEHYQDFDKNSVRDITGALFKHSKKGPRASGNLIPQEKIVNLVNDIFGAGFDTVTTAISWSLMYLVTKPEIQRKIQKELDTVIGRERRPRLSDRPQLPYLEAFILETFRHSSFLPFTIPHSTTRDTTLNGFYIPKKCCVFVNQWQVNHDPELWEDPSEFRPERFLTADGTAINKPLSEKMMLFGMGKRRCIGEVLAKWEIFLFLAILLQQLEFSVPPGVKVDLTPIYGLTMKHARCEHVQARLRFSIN
The experiment in a line: Inhibition of CYP1A2 (unknown origin). The class given is ADME.

The nature of series [5]: Drug metabolism in rat liver microsomes at 5 uM after 20 mins. The class given is ADME, Microsome. As to conditions: read-out: Drug metabolism. The essentials:
(§2)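 Substrate at 5 µM incubated at 37 °C for 20 min with in-house liver microsome preparations (human, mouse or rat). Reported as the percentage of parent compound metabolized.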

Series [6] is described as follows: Drug metabolism in human liver microsomes at 5 uM after 20 mins. As to conditions: read-out: Drug metabolism. The class given is ADME, Microsome. The essentials:
as §2

Series [7] in a line: Drug metabolism in mouse liver microsomes at 5 uM after 20 mins. Type of series: ADME, Microsome. As to conditions: read-out: Drug metabolism. The essentials:
as §2
A general note: Liver microsomes are vesicles of endoplasmic reticulum, rich in cytochrome P450 enzymes.

In series [8] the target is Histamine H3 receptor (Rattus norvegicus, UniProt Q9QYN8). The experiment in a line: Displacement of [3H]N-alpha-methylhistamine from recombinant rat histamine H3 receptor transfected in CHO cell membranes after 1 hr by scintillation counting analysis. Set-up: species or system Membrane. The method in brief:
(§3)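 Radioligand displacement of [3H]N-α-methylhistamine using membranes from CHO cells stably transfected with recombinant human or rat H3 receptor. Ki is presented as a range of multiple experiments (n ≥ 3).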
For orientation: In a radioligand displacement assay an active substance lowers the binding of a labelled ligand.

Series [9] addresses Histamine H3 receptor (Homo sapiens, UniProt Q9Y5N1). The experiment in a line: Displacement of [3H]N-alpha-methylhistamine from recombinant human histamine H3 receptor transfected in CHO cell membranes after 1 hr by scintillation counting analysis. The essentials: as §3
The nature of series [10]: Partition coefficient, log P of the compound. As to conditions: octanol/water. Type of series: physicochemical.
Series [11] is described as follows: Distribution coefficient, log D of the compound. The class given is physicochemical. As to conditions: octanol/water.
Series [12] can be described thus: Solubility of the compound in PBS buffer at pH 7.4. Type of series: physicochemical. The method in brief: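 Solubility measured in PBS at pH 7.4.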

Structures are written as SMILES. Converted amounts (≈) assume the structure as drawn. Some results are limits rather than exact numbers.

By IC50 is commonly meant the midpoint of a concentration-inhibition curve. Low values mean higher potency, high ones lower potency. What is called inhibition is the percentage by which the read-out fell short of the control. Higher therefore signals a response far below the control. A word on the Ki: it is a measure of affinity in units of concentration, obtained from inhibition or displacement. As usually defined, the logP is the decadic logarithm of the partition coefficient of the neutral form, usually between octanol and water. A high value points to higher lipophilicity. The logD is lipophilicity at a set pH, counting ionised and neutral species. A high value points to a more lipophilic compound. The term solubility denotes the dissolved amount per volume that the medium holds. A higher solubility goes with a readily soluble substance.

T1 sequence (Q12809 whole entry): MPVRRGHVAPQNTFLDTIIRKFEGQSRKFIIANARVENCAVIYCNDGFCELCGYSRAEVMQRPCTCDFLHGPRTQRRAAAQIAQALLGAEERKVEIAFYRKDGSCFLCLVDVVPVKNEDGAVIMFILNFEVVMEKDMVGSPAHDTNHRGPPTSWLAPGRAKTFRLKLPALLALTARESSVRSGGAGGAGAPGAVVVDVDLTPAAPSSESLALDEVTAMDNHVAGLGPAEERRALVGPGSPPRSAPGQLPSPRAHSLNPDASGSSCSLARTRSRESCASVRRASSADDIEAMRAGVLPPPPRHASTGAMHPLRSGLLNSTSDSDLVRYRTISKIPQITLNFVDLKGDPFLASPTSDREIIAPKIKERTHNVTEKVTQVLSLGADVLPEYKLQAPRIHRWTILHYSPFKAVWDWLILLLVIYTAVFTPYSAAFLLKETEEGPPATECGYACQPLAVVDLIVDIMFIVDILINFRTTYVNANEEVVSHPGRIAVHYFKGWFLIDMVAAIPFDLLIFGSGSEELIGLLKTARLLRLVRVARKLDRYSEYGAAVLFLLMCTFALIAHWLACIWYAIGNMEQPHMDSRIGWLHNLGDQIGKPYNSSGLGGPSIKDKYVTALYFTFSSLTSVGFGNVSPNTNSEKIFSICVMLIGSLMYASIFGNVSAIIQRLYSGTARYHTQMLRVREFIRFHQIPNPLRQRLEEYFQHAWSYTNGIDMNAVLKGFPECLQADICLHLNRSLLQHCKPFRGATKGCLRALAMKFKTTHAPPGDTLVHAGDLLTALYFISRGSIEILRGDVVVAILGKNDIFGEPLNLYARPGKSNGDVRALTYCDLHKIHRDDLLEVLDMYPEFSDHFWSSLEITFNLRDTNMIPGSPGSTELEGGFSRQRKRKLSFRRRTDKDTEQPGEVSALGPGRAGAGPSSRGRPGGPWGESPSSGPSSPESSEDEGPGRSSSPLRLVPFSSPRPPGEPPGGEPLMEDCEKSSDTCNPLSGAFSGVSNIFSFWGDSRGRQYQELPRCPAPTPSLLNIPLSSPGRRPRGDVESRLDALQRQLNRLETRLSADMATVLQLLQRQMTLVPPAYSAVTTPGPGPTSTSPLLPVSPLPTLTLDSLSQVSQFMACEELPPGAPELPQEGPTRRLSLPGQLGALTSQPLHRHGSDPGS
Chain of Histamine H3 receptor (Rattus norvegicus, UniProt Q9QYN8) (Q9QYN8 whole entry): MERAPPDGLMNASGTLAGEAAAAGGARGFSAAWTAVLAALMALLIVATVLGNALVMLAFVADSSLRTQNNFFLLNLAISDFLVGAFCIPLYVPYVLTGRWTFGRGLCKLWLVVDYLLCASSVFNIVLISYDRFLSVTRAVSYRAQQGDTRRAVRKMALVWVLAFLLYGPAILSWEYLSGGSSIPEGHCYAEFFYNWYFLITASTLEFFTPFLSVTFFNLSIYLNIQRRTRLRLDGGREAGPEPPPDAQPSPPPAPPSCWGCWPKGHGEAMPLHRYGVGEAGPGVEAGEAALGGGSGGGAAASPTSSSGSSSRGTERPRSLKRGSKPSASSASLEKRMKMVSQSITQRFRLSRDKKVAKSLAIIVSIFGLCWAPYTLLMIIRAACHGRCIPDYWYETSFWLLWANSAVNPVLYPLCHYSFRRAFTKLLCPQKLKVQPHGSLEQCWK
Chain of Cytochrome P450 2C19 (P33261 whole entry): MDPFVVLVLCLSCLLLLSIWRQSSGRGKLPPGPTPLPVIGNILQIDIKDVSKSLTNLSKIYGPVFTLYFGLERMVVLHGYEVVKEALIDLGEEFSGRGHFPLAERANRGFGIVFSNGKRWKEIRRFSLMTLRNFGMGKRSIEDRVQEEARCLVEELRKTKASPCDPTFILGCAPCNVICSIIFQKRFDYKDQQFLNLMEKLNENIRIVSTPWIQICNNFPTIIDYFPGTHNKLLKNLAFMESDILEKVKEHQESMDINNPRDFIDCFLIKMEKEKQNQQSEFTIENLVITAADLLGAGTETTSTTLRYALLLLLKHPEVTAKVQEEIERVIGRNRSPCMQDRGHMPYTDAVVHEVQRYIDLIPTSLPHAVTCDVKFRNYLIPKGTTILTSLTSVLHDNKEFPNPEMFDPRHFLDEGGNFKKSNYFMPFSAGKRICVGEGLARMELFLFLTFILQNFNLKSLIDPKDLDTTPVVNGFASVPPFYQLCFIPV
Chain of Cytochrome P450 2C9 (P11712 whole entry): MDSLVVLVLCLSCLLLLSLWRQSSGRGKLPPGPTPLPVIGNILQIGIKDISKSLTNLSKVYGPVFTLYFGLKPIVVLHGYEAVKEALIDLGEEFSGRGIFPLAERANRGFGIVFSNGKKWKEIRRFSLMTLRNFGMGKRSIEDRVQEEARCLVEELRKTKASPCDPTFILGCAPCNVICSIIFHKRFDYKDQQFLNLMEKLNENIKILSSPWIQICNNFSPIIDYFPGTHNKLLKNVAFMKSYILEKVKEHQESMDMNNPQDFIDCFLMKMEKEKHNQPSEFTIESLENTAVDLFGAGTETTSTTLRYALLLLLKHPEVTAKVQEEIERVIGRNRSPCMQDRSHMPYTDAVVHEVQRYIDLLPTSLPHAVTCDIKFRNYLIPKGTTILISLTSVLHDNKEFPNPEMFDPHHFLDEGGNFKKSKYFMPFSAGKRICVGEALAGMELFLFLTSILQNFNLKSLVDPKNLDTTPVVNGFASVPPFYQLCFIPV
Chain of Histamine H3 receptor (Homo sapiens, UniProt Q9Y5N1) (Q9Y5N1 whole entry): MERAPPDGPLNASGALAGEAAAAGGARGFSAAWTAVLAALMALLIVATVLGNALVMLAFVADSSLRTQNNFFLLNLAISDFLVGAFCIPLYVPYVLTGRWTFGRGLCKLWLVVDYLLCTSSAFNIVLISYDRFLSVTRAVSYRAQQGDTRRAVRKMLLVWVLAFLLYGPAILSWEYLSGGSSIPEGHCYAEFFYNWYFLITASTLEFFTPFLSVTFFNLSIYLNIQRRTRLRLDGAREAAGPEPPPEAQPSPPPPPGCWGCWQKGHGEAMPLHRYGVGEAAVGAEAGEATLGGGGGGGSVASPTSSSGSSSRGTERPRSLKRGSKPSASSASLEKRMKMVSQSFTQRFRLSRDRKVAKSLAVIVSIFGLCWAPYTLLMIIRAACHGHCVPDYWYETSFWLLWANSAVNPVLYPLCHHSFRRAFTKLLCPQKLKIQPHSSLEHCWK
Chain of Cytochrome P450 3A4 (P08684 whole entry): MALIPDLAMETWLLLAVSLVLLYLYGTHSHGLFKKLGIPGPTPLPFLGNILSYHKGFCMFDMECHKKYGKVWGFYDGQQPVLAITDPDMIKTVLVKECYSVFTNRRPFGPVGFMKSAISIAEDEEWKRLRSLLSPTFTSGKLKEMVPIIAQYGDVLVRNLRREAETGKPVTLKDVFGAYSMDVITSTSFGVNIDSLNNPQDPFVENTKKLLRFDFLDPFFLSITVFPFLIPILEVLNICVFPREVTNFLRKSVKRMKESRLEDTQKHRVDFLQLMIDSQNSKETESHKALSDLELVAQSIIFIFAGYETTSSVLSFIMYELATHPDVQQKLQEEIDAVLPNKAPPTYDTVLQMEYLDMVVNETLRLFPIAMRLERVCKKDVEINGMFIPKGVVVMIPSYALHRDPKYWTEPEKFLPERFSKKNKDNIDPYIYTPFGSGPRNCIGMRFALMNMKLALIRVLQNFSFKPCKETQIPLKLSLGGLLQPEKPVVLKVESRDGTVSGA
Chain of Cytochrome P450 2D6 (P10635 whole entry): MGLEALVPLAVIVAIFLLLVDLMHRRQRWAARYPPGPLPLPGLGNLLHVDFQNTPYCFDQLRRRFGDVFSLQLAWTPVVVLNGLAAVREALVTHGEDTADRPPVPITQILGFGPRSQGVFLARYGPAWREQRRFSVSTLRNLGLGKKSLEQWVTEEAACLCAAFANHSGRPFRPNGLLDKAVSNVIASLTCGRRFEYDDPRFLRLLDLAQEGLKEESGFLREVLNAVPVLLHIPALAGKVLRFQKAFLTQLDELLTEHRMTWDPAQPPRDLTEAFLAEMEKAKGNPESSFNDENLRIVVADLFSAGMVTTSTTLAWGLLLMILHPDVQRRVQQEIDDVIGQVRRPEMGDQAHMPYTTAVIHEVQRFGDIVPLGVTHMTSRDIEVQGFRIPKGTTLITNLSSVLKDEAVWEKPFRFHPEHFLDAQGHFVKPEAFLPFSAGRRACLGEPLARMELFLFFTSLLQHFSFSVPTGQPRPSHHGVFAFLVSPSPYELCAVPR

`Cc1cc(N2CC[C@@H](N3CCC[C@@H]3C)C2)ccc1NC(=O)c1cc(F)ccc1C`: the Activity entry (in series [1]; in the series on Salmonella typhimurium) was “Non-toxic” throughout. Further, the IC50 in [2] was 1.8 µM; at Cytochrome P450 3A4, more than 30 µM; on Cytochrome P450 2C19 it was more than 30 µM; at Cytochrome P450 2D6, more than 30 µM; against Cytochrome P450 2C9, more than 30 µM; against Cytochrome P450 2B6 it was more than 30 µM. The same molecule came in with an IC50 on Cytochrome P450 1A2 of more than 30 µM. For the same molecule, at hERG (KCNH2) [3], the inhibition at 10 µM stood at 88.6%. Besides, at hERG (KCNH2) [4], the inhibition at 1 µM was 38.8%. For the same molecule, the metabolised at 20 min, 5 µM in [5] was 36%; in [6], 5%; in series [7], 20%. Besides, the Ki is 0.011 µM on Histamine H3 receptor [8] and 0.018 µM on Histamine H3 receptor [9]. In addition, in [10], the logP came to 3.55. Further, the logD in series [11] was found to be 2.09. Further, the concentration in solution in series [12] (solubility) was 88.5 µg/mL (≈ 224 µM).
Take `Cc1cc(N2CC[C@@H](N3CCC[C@H]3C)C2)ccc1NC(=O)c1cc(F)ccc1C`: the Activity result (in series [1]; in the series with Salmonella typhimurium) was “Non-toxic” throughout. Further, at 10 µM the inhibition on hERG (KCNH2) [3] was 77.5%. In addition, at hERG (KCNH2) [4], at 1 µM the inhibition was 33.7%. Further, the IC50 on Cytochrome P450 3A4, against Cytochrome P450 2C19, against Cytochrome P450 2D6, at Cytochrome P450 2C9, on Cytochrome P450 2B6 and on Cytochrome P450 1A2 was more than 30 µM each time. Moreover, the metabolised at 20 min, 5 µM turned out to be 27% in series [5], 8% in series [6] and 17% in series [7]. The values for the inhibitory constant (Ki) on Histamine H3 receptor [8] and at Histamine H3 receptor [9] were 0.0737 µM and 0.3 µM, respectively.

Source of the values: ChEMBL document CHEMBL2401654, “Synthesis, characterization, and biological assessment of the four stereoisomers of the H(3) receptor antagonist 5-fluoro-2-methyl-N-[2-methyl-4-(2-methyl[1,3']bipyrrolidinyl-1'-yl)phenyl]benzamide” (Bioorg Med Chem Lett, 2013).
